Rows were chosen to be rich in hits. Some 2.4% of all compounds tested hit in one or more screens of this group.
NPY-Y2 antag – NPY-Y2 receptor antagonists, primary screen, cell-based; Neuropeptide Y receptor type 2 (Homo sapiens), P49146; NPY-Y2 expressing cells, antagonist mode; inhibition, % at 2.7 µM; 0.99% of 140,000 active; AID 793, 2007; in the data active = inhibition above about 17%;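 also: 0% = vehicle with agonist challenge and 100% = reference antagonist with challenge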
NPY-Y2 PAM-ag – NPY-Y2 potentiators or agonists, primary screen, cell-based; cells expressing NPY-Y2, potentiator/agonist read-out; activation, % at 3.6 µM; 0.45% of 220,000 active; AID 1359, 2008; in the data active = activation above about 27%;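 also: cells stimulated with NPY near EC25 plus isoproterenol at EC100; 0% = vehicle plus submaximal agonist and 100% = vehicle plus saturating agonist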
NPY-Y1 antag – NPY-Y1 receptor antagonists, primary screen, cell-based; Neuropeptide Y receptor type 1 (Homo sapiens), P25929; HEK293-CNG Y1 cells, membrane potential fluorescence; NPY at EC95, then isoproterenol; inhibition, % at 3.6 µM; AID 1040, 2008; 1% of 200,000 active;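 active = inhibition above the campaign mean inhibition of all tested compounds plus 3 SD, cut at about 20% in these data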;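 also: 0% = DMSO wells given NPY plus isoproterenol and 100% = isoproterenol alone without NPY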
Target sequence (P25929 whole entry, looked up): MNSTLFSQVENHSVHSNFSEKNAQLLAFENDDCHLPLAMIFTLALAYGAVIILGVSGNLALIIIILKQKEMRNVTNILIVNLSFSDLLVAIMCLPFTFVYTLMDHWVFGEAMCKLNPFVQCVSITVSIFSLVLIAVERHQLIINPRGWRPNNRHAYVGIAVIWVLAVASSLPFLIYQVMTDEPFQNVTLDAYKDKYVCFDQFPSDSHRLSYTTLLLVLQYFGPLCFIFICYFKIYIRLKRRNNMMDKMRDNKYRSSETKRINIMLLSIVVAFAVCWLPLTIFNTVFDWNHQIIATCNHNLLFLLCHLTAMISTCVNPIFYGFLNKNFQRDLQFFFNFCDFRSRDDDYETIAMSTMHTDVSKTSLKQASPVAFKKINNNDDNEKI
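Material: HEK293 cells co-expressing NPY Y1 receptor and cyclic-nucleotide gated channel. Timing: compound incubation 1 h at room temperature, readout 45 min post-stimulation. Signal: fluorescence, membrane potential probe.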
S1P4 antag – S1P4 receptor antagonists, primary screen, cell-based; Sphingosine 1-phosphate receptor 4 (Homo sapiens), O95977; S1P4-expressing cells, antagonist mode, reporter read-out; inhibition, % at 4.98 µM; 0.26% of 220,000 active; in the data active = inhibition above about 29%;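 also: 0% = wells stimulated with agonist and 100% = vehicle wells without agonist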
S1P4 agonist – S1P4 receptor agonists, primary screen, cell-based; AID 1509, 2009; activation, % at 4.98 µM; S1P4-expressing cell line, agonist reporter assay; Sphingosine 1-phosphate receptor 4 (Homo sapiens), O95977; 0.35% of 220,000 active; in the data active = activation above about 11%;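 also: 0% = DMSO vehicle and 100% = reference agonist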
NPY1 pot ag – NPY-Y1 receptor potentiators or agonists, primary screen, cell-based | Neuropeptide Y receptor type 1 (Homo sapiens), P25929 | NPY-Y1 expressing cells, potentiator/agonist activation | activation, % at 3.6 µM | 0.37% of 220,000 active | AID 1304, 2008; in the data active = activation above about 33%, passing the limit was not always enough;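 also: cells stimulated with NPY at EC10 then isoproterenol at EC100; 0% = low agonist plus stimulus and 100% = saturating agonist plus stimulus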
NPY-Y1 antag ct – NPY-Y1 receptor antagonists, selectivity check, counter-screen for NPY-Y2 antagonist project, cell-based | shares compounds with NPY-Y2 antag | AID 1256, 2008 | inhibition, % at 3.6 µM | 19% of 710 active | cell-based NPY-Y1 antagonism counterscreen; in the data active = inhibition above about 20%;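 also: cells challenged with NPY then isoproterenol with cAMP sensed through a CNG channel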
NPY2 antag conf – NPY-Y2 receptor antagonists, retest of hits, confirmation, HEK293-CNG cells, membrane potential fluorescence, triplicate | 32% of 710 active | shares compounds with NPY-Y2 antag | inhibition, % at 2.8 µM | HEK293 NPY-Y2 CNG channel | AID 1257, 2008;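 active = mean inhibition of triplicate wells above the hit cutoff set in the primary screen, cut at about 17% in these data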;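 also: 0% = DMSO with NPY challenge and 100% = BIIE0246 high control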
An asterisk follows results filed as active; · = no result given.

SMILES | NPY-Y2 antag | NPY-Y2 PAM-ag | NPY-Y1 antag | S1P4 antag | S1P4 agonist | NPY1 pot ag | NPY-Y1 antag ct | NPY2 antag conf
N#Cc1nc(-c2ccc(Cl)cc2)oc1NCc1cccc2c1OCO2 | 20* | -7 | 12 | -9 | 2 | -38 | 21* | 20*
CC(C)(C)n1nnnc1C(c1cccs1)N(Cc1ccc(Cl)cc1)CC1CCCO1 (configuration not stated) | 28* | 2 | 11 | 0 | 3 | -21 | 19 | 11
Clc1ccc(-c2nnn(Cc3nc4ccccc4s3)n2)cc1 | 18* | -22 | 11 | -18 | 0 | -38 | 20 | 24*
COc1ccc(COc2cc(-c3cccc(OC)c3)nc3ccc(NC(=O)c4ccc(C)cc4)cc23)cc1 | 0 | -19 | 8 | -4 | 1 | -55 | · | ·
O=S(=O)(Nc1nc2ccccc2[nH]1)c1ccc2ccccc2c1 | 19* | -18 | 17 | -8 | 0 | -37 | 12 | 8
CCOCCCn1c(=N)c(C(=O)NCc2ccc3c(c2)OCO3)cc2c(=O)n3ccccc3nc21 | 23* | 6 | 19 | -10 | 3 | -12 | 18 | 8
CCOC(=O)N1CCN(CC(O)COCc2ccc(Cl)cc2)CC1 (configuration not stated) | 1 | 6 | 2 | 3 | 2 | 4 | · | ·
Cc1c(NC(=O)C(Sc2ccccc2)c2ccccc2)cccc1[N+](=O)[O-] (configuration not stated) | 18* | -10 | 6 | -22 | 1 | 1 | 8 | 12
COc1ccccc1CCNCc1ccc(OC)c(OCc2ccccc2)c1 | 20* | -36 | 3 | -35 | 3 | -3 | 8 | 92*
CC1CN(CC(O)COc2ccc(C(=O)c3ccccc3)cc2)CC(C)O1 (configuration not stated) | 2 | -12 | 1 | -18 | 3 | -14 | · | ·
CCN1/C(=C2\OC(=S)N(C)C2=O)Sc2ccccc21 | 20* | 5 | -1 | 3 | 0 | 11 | -1 | 12
O=C(N/N=C/c1ccco1)c1ccccc1OCc1ccc(Br)cc1 | 33* | -47 | 16 | -13 | 1 | -59 | 20 | 20*
Clc1cccc(-c2ccc(C=Nc3ccc(N4CCOCC4)cc3)o2)c1 | 8 | -12 | 2 | -12 | 0 | -5 | · | ·
CCOc1ccc(OCC(O)CNC2CCN(Cc3ccccc3)CC2)cc1 (configuration not stated) | 19* | -16 | 30* | -17 | 2 | -82 | · | ·
CCN1CCN(c2ccc(NC(=O)c3ccc(F)cc3)cc2Cl)CC1 | · | -20 | 4 | -2 | -1 | -13 | · | ·
O=S(=O)(NCc1ccc2c(c1)OCO2)c1ccc2oc3ccccc3c2c1 | 19* | -35 | 21* | -10 | 3 | -67 | · | ·
O=C(Nc1ccc(Cl)cc1)c1csc(-c2ccncc2)n1 | · | 4 | -3 | -3 | -1 | 14 | · | ·
CC(C)(Oc1ccc(Cl)cc1)C(=O)NCc1ccc(S(N)(=O)=O)cc1 | · | -12 | -2 | -5 | 1 | -16 | · | ·
Cc1c(C)c2cc(Cl)c(O)c(CN3CCCC(C)C3)c2oc1=O (configuration not stated) | 7 | 2 | 2 | -18 | 2 | -5 | · | ·
O=C(/C=C/c1ccc(Br)cc1)N1CCN(c2cccc(C(F)(F)F)c2)CC1 | 19* | -12 | 7 | -15 | -1 | -9 | 24* | 25*
COCCNC(=O)C1CC(=O)N(c2ccc(OC)cc2)C1c1ccc(OC)cc1 (configuration not stated) | · | 8 | 4 | -22 | -1 | -1 | · | ·
COc1cc2c(=O)n(CCC(=O)NCC3CCCO3)c(=O)n(CC(=O)c3ccc(Cl)cc3)c2cc1OC (configuration not stated) | · | 2 | 0 | -2 | 1 | -2 | · | ·
CCN(CC)c1ccc(C(=O)OCC(=O)Nc2ccc3[nH]c(=O)[nH]c3c2)cc1 | · | -2 | 3 | -18 | 0 | -13 | · | ·
Nc1c(C(=O)NCCc2ccc(Cl)cc2)sc2ccc(S(=O)(=O)N3CCCCC3)cc12 | 1 | -9 | 1 | -12 | -2 | -19 | · | ·
Cc1ccc(-c2cc(C(=O)Nc3ccc4c(c3)OCCO4)c3ccccc3n2)cc1 | 27* | -81 | 18 | -4 | 0 | -79 | 18 | 39*
SMILES | NPY-Y2 antag | NPY-Y2 PAM-ag | NPY-Y1 antag | S1P4 antag | S1P4 agonist | NPY1 pot ag | NPY-Y1 antag ct | NPY2 antag conf
Cc1ccccc1N1C(=O)c2ccccc2N2C(=O)c3ccccc3C12 (configuration not stated) | 23* | -17 | 12 | -8 | 1 | -9 | 5 | 7
Cc1ccc(OCc2nc(C#N)c(NCc3ccc4c(c3)OCO4)o2)cc1 | 22* | -21 | 11 | -1 | 1 | -66 | 11 | 9
Cc1ccccc1NCC(=O)N/N=C/C(Br)=C/c1ccccc1 | 4 | -6 | 2 | 14 | 1 | -16 | · | ·
COC(=O)COc1cccc(NS(=O)(=O)c2cccc([N+](=O)[O-])c2)c1 | · | 0 | 3 | 5 | 0 | 0 | · | ·
COC(=O)C1=C(C(=O)OC)SC2(S1)C(C(=O)OC)=C(C(=O)OC)SC1=C2c2cccc(C)c2NC1(C)C | 18* | -3 | 5 | 19 | -2 | 7 | 9 | 33*
CN(C)/C=C(/C(=O)c1ccccc1Cl)S(=O)(=O)c1ccccc1 | 3 | -17 | 39* | -6 | 2 | -9 | · | ·
COc1ccccc1/C=C1\SC(=S)N(CC(=O)Nc2nnc(C)s2)C1=O | · | -1 | 5 | -8 | 2 | -6 | · | ·
O=C1C(C2=NC(c3ccccn3)C3C(=O)N(c4ccccc4)C(=O)C23)=C(O)c2ccccc21 (configuration not stated) | · | 14 | · | -17 | -2 | 16 | · | ·
CCOC(=O)c1cc(-c2ccccc2)sc1NC(=O)CC | 21* | -5 | 1 | -9 | 1 | -28 | 1 | 0
Cc1ccc(-c2nc3ncccc3o2)cc1NC(=O)COc1ccccc1 | 21* | 2 | 3 | 17 | -3 | -23 | 8 | 5
Oc1ccc(Nc2nc(N3CCCC3)c3ccccc3n2)cc1 | 3 | -7 | 2 | -18 | 0 | -5 | · | ·
CC(C)OC(=O)/C(=C/c1ccc2c(c1)c1ccccc1n2C)NC(=O)c1ccccc1 | 21* | -17 | 2 | -23 | 3 | -15 | 6 | 20*
CCn1nc(C(=O)OCC(=O)c2cc(C)n(Cc3cccs3)c2C)c2ccccc2c1=O | 24* | -24 | 17 | -4 | 0 | -15 | 20 | 25*
O=C(c1ccccc1)N1CCN(C(=O)c2ccncc2)CC1 | 2 | 0 | -5 | -11 | 2 | -3 | · | ·
Cc1ccc(SCc2[nH]nc3c2C(c2cccnc2)C(C#N)=C(N)O3)cc1 (configuration not stated) | 18* | 7 | 6 | -23 | 1 | -13 | 93* | 81*
